Rin1 Abl inh = inhibitors of Rin1-Abl protein binding, primary screen, biochemical, TR-FRET; 360,000 compounds, 0.4% hits; Tyrosine-protein kinase ABL1 (Homo sapiens) + Ras and Rab interactor 1 (Homo sapiens), …; inhibition, % at 7.35 µM; in the data active means inhibition above about 5%, passing the limit was not always enough
ABHD5 PLIN5 PPI = ABHD5-PLIN5 interaction inhibitors, primary screen, cell lysate, split luciferase complementation, luminescence; Split G. princeps luciferase complementation, 4 h; inhibition, % at 4 µM; 360,000 compounds, 0.78% hits; Perilipin-5 (Homo sapiens) + 1-acylglycerol-3-phosphate O-acyltransferase ABHD5 (Homo …;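 active means inhibition above the mean inhibition across every tested compound plus 3 SD, cut at about 22% in these data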;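 further: 0% = DMSO only wells and the 100% control is not disclosed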
MBD2 DNA inh = inhibitors of MBD2 binding to methylated DNA, primary screen, biochemical, TR-FRET, DNA-binding domain, human | inhibition, % at 4.4 µM | MBD2 binding to methylated oligonucleotide | Methyl-CpG-binding domain protein 2 (Homo sapiens), Q9UBB5 | 370,000 compounds, 0.31% hits; in the data active means inhibition above about 13%
Target sequence (Q9UBB5 whole entry, looked up, the tested form may be a part): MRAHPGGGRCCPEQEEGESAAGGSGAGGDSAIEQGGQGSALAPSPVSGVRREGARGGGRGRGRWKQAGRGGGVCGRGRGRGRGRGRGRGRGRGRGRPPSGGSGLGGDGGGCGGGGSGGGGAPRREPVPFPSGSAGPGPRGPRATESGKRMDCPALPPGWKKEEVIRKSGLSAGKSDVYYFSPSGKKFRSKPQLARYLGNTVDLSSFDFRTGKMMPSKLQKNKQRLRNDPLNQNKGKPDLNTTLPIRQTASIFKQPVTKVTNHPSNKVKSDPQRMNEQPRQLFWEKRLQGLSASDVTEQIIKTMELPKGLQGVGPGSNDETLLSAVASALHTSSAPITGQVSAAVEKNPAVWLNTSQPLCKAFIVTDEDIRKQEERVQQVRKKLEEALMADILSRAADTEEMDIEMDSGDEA
B2AR ag = beta2AR agonists driving receptor internalization, primary screen, cell-based, FAP fluorogen, flow cytometry | Am2.2-beta2AR cells | AID 504454, 2011 | response, % (no concentration beside the values) | 340,000 compounds, 0.43% hits;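 active means response above a set limit, near 3 SD of response in nonfluorescent compounds, cut at about 42% in these data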
Arr AP2 block = inhibitors of beta-arrestin/AP2 binding, primary screen, biochemical, GPCR trafficking, flow cytometry; AID 504490, 2011; 340,000 compounds, 0.31% hits; inhibition, % at 10 µM; beta-arrestin 1 C-terminal peptide binding to AP2 beta2-adaptin appendage (human); FITC-arrestin peptide / GST-AP2 beads; AP2 beta2 appendage carries R879A mutation;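 active means inhibition above a set limit, near 3 SD of compounds lacking own fluorescence, cut at about 54% in these data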;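 further: plate controls were DMSO wells for no effect and 5 µM unlabelled arrestin peptide for full effect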
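System: GST-tagged AP2 beta2-adaptin appendage (R879A) on 4 µm glutathione beads / Reagent: FITC-arrestin peptide, 50 nM / Detection: HyperCyt-sampled flow cytometry, FL1 channel, ex 488/em 535 nm / Timing: 12 min plus 1 h, RT / Buffer or medium: PBS plus Tween 20 (0.05%) and BSA (0.1%)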
UHRF1 MBD2 ctr = UHRF1 methylated DNA binding inhibitors, primary screen, counter-screen for MBD2 inhibitor project, biochemical, TR-FRET, human UHRF1, single concentration; E3 ubiquitin-protein ligase UHRF1 (Homo sapiens), Q96T88; UHRF1 binding to methylated oligo; inhibition, % at 4.4 µM; 370,000 compounds, 0.75% hits; in the data active means inhibition above about 21%;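 further: UHRF1 SRA domain binding a hemimethylated CpG hairpin DNA probe; 0% = median of test compound wells and 100% = reference inhibitor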
ABHD5-PLIN5 conf = ABHD5-PLIN5 interaction inhibitors, confirmation, biochemical, luminescence | inhibition, % at 4 µM | shares compounds with ABHD5 PLIN5 PPI | AID 651612, 2012 | 2,200 compounds, 67% hits; in the data active means inhibition above about 23%;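 further: 0% = DMSO vehicle wells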
HNF4 split-luc = HNF4 dimerization inhibitors, counter-screen for ABHD5-PLIN5 interaction inhibitor project, biochemical, split-luciferase complementation, luminescence | AID 651674, 2012 | inhibition, % at 4 µM | 2,200 compounds, 77% hits | shares compounds with ABHD5 PLIN5 PPI;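 active means mean inhibition across replicate wells exceeding the computed hit threshold, cut at about 13% in these data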;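 further: light from luciferase halves that rejoin when HNF4 fusion proteins dimerize; 0% = DMSO only wells and the 100% control is not given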
* = called active by the depositor; nt = not tested or not shown. A selection: hits, their analogues and other compounds. The true share with any hit is near 2.5%.

SMILES	Rin1 Abl inh	ABHD5 PLIN5 PPI	MBD2 DNA inh	B2AR ag	Arr AP2 block	UHRF1 MBD2 ctr	ABHD5-PLIN5 conf	HNF4 split-luc
CCN(CC)Cc1c(O)ccc2c1O/C(=C\C=C\c1ccccc1)C2=O	-5	42*	-6	28	-12	-11	20	20*
CC(=O)c1ccc2noc(-c3ccc(C)cc3)c2c1	3	29*	4	4	41	-1	14	22*
O=C(O)c1ccc2c(c1)C(=O)N(c1cccc(C(=O)/C=C/c3ccccc3)c1)C2=O	4	46*	5	-2	-14	1	97*	91*
CC1=C(C)CS(=O)N(c2ccc(S(N)(=O)=O)cc2)C1 (stereo not drawn)	-1	34*	0	7	3	0	66*	89*
Cc1ccc2nc(-c3ccc(NC(=O)CN4CCN(C(=O)c5ccco5)CC4)cc3)sc2c1	3	27*	2	9	-14	-2	20	7
O=C(O)CN(c1ccc2c(c1)OCCO2)S(=O)(=O)c1ccccc1	-1	0	-2	-1	9	-1	nt	nt
COc1ccc(/C=C/C(=O)c2c(O)ccc3c(C)cc(=O)oc23)cc1	6	47*	-1	5	13	1	65*	55*
S=c1[nH]nc(-c2n[nH]c3c2CCC3)n1N=Cc1c2ccccc2cc2ccccc12	nt	nt	1	nt	nt	-7	nt	nt
Nc1ccccc1SCc1ccccc1Cl	2	1	1	1	32	2	nt	nt
COc1cccc(N2CCN(C(=O)CSc3nc4ncccc4[nH]3)CC2)c1	nt	nt	1	nt	nt	-1	nt	nt
COC(=O)C[C@@H]1CC[C@H]2[C@@H](COc3ccc(NC(=O)NC(C)C)cc3C(=O)N2C)O1	nt	nt	1	nt	nt	-3	nt	nt
Oc1cc(O)cc(C=Cc2ccc(O)c(O)c2)c1	nt	nt	2	nt	nt	7	nt	nt
CN(C)c1ccc(C=c2c3ccccc3n3c2c2c([n+]3C)CCCC2)cc1	-18	29*	10	0	4	38*	28*	36*
CCc1ccc(CN(C)C(=O)c2cc(COc3ccc(-n4cncn4)cc3)on2)cc1	3	-3	-3	-5	5	-3	nt	nt
COc1ccccc1C1CC(c2cccs2)=NN1C(=O)CCC(=O)O (stereo not drawn)	0	-2	-2	6	11	1	nt	nt
C#CC(c1ccccc1)(c1ccccc1)n1ccnc1	4	5	-2	nt	nt	-1	nt	nt
CC(C)(C)c1cc(=O)n(-c2ccccc2)[nH]1	13*	26*	9	11	9	15	-20	-17
Cc1ccc2c(c1)C(=O)C(=O)N2Cc1ccc(Cl)cc1	0	33*	-3	13	-1	-6	37*	52*
O=C(OC12CCCN(C1)/C(=C/c1ccncc1)C2)c1ccc(Cl)cc1 (stereo not drawn)	nt	nt	-1	nt	nt	1	nt	nt
O=C(CSc1nnc(-c2cnccn2)n1Cc1ccco1)c1ccc2ccccc2c1	-3	37*	-3	3	11	-1	16	27*
O=C(c1cc(F)ccc1F)N1CCC(Oc2cccnc2)CC1	nt	nt	-3	nt	nt	-3	nt	nt
Cc1c(Cl)cccc1NC(CC(=O)c1ccccc1)C(=O)O (stereo not drawn)	1	84*	0	1	4	1	57*	108*
CN(C)/C=C1\N=C(c2cccnc2Oc2ccc(Cl)cc2)OC1=O	-4	-3	-5	-25	-8	1	nt	nt
O=[N+]([O-])c1ccc(Nc2ccccn2)c([N+](=O)[O-])c1	-2	7	-5	20	18	-4	nt	nt
O=C(O)c1ccc(/C=C(\c2nc3ccccc3[nH]2)c2nc3ccccc3s2)cc1	-1	2	-5	-1	20	-2	nt	nt
SMILES	Rin1 Abl inh	ABHD5 PLIN5 PPI	MBD2 DNA inh	B2AR ag	Arr AP2 block	UHRF1 MBD2 ctr	ABHD5-PLIN5 conf	HNF4 split-luc
O=C(N=Nc1c(O)[nH]c2ccc([N+](=O)[O-])cc12)c1ccccc1Cl	-5	-3	1	-2	2	-1	nt	nt
COc1ccc(C(C(=O)Nc2ccc3c(c2)OCCO3)n2c(=O)c(-c3ccco3)nc3ccccc32)cc1 (stereo not drawn)	nt	78*	1	nt	nt	0	38*	2
O=C(O)CN1C(=O)C=CC1=O	1	66*	-4	nt	nt	4	47*	104*
Cn1nnc(NC(=S)NC(=O)/C=C/c2ccco2)n1	0	24*	7	2	44	14	5	5
COc1cccc(C=C(C(C)=O)C(=O)c2ccccc2)c1	nt	77*	2	nt	nt	-1	87*	80*
Cc1cc(C)c2c(=O)n(CC(=O)Nc3cccc(F)c3)sc2n1	-2	44*	-3	22	35	-1	41*	109*
Cc1ccccc1NC(=O)C(=Cc1ccc(C(=O)O)cc1)C(=O)Nc1ccccc1C	-1	27*	3	15	12	26*	65*	45*
O=C(Nc1ccc2c(c1)OCCO2)C(c1ccccc1F)n1c(=O)c(-c2ccco2)nc2ccccc21 (stereo not drawn)	nt	26*	3	nt	nt	-6	32*	10
N#Cc1cccc(NC(=O)OCCN2C(=O)CCC23CCC(c2ccccc2)CC3)c1 (stereo not drawn)	nt	nt	-1	nt	nt	1	nt	nt
CC1CCCCC1C(=O)N1CCC(Oc2cccnc2)CC1 (stereo not drawn)	nt	nt	-4	nt	nt	-5	nt	nt
C/C(C=NNC(=O)CSc1nc2ccccc2n1C)=C\c1ccccc1	nt	nt	-1	nt	nt	-1	nt	nt
O=C(NCc1ccccc1)C(c1ccc(-c2ccccc2)cc1)n1c(=O)c(-c2ccco2)nc2ccccc21 (stereo not drawn)	nt	87*	3	nt	nt	1	75*	14*

Screening data deposited in PubChem by several laboratories.
